Series [1] in a line: Scavenging activity against NO generation in NOR1-induced cell culture. It is filed as functional. In a few lines:
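Cultured-cell screen for scavenging of NO released by the NO donor NOR 1. Activity expressed as inhibitory ratio (IR) against NOR 1 action, with glycyrrhizin and carboxy-PTIO as reference compounds.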

Series [2] is described as follows: Cytotoxicity against human Raji cells assessed as cell viability at 1000 mol ratio/TPA relative to control. To be noted: read-out: Activity. The format is cell-based. An outline of the steps: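 Raji cells stimulated with TPA at 32 pmol (20 ng), taken as 100% positive control. Test compound added at mol ratio to TPA of 1000, 500, 100 or 10 (1000:1 = 32 nmol). EBV-EA induction expressed as % of positive control; Raji cell viability recorded as % at the 1000 ratio. IC50 as mol ratio to TPA inhibiting 50% of control.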

For series [3], the species on record is Mus musculus. The series can be described thus: Inhibition of DMBA-induced carcinogenesis in mouse assessed as reduction in papilloma bearing mouse after 10 weeks. Further details: scale not given: the % may be the effect or the level left. The format is functional. An outline of the steps: (§1)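 Mouse skin two-stage model, DMBA initiation and TPA promotion. Promotion with TPA 1.7 nmol; treated groups received 85 nmol test compound with each TPA application. Read-outs were % of mice bearing papillomas and mean papillomas per mouse, scored at 10 and 20 weeks. Papilloma numbers compared by Student's t-test.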

The species entered for series [4] is Mus musculus. The series can be described thus: Inhibition of DMBA-induced carcinogenesis in mouse assessed as reduction in papilloma bearing mouse after 20 weeks. The format is functional. Further details: scale not given: the % may be the effect or the level left. An outline of the steps:
as §1

The species entered for series [5] is Mus musculus. Kind of series: Inhibition of DMBA-induced carcinogenesis in mouse assessed as number of papillomas per mouse after 10 weeks. The format is functional. An outline of the steps: as §1
The species entered for series [6] is Mus musculus. The series can be described thus: Inhibition of DMBA-induced carcinogenesis in mouse assessed as number of papillomas per mouse after 20 weeks. It is filed as functional. In a few lines: as §1
Series [7] relates to Raji. The series can be described thus: Inhibition of TPA-induced Epstein-Barr virus early antigen in Raji cells at 10 mol ratio/TPA relative to control; values are per cent of control. The conditions noted are these: human gammaherpesvirus 4.
Series [8] deals with Raji. Kind of series: Inhibition of TPA-induced Epstein-Barr virus early antigen in Raji cells at 500 mol ratio/TPA relative to control; values are per cent of control. To be noted: human gammaherpesvirus 4.
The subject of series [9] is Raji. Kind of series: Inhibition of TPA-induced Epstein-Barr virus early antigen in Raji cells at 100 mol ratio/TPA relative to control; values are per cent of control. The conditions noted are these: human gammaherpesvirus 4.
For series [10], the system named is Raji. The series can be described thus: Inhibition of TPA-induced Epstein-Barr virus early antigen in Raji cells at 1000 mol ratio/TPA relative to control; values are per cent of control. The conditions noted are these: human gammaherpesvirus 4.
For series [11], the system named is Mus musculus. The series can be described thus: Inhibition of peroxynitrite-induced carcinogenesis in po dosed mouse skin assessed as incidence of papilloma bearing mouse after 20 weeks. The format is functional. Set-up: scale not given: the % may be the effect or the level left. In a few lines: (§2)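 Mouse back shaved and initiated topically with peroxynitrite (PN) 390 nmol in 1 mM NaOH (0.1 mL). Test compound given orally at 0.0025% in drinking water from 1 week before to 1 week after initiation. From 1 week after initiation, TPA (1 μg, 1.7 nmol) in acetone applied twice weekly. 15 mice per group. Papilloma incidence and papillomas per mouse recorded weekly for 20 weeks; papillomas counted once about 1 mm × 1 mm. Student's t-test used.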

For series [12], the system named is Mus musculus. The series can be described thus: Inhibition of peroxynitrite-induced carcinogenesis in po dosed mouse skin assessed as reduction in papilloma bearing animals after 20 weeks. The format is functional. An outline of the steps:
as §2

As to `C=C(C)/C=C/C[C@@H](C)[C@H]1CC[C@@]2(C)[C@@H]3C=C[C@@]45O[C@@H](OC)[C@]3(CC[C@]12C)[C@@H]4CC[C@H](O)C5(C)C`, the inhibitory ratio (IR) against NOR 1 action in [1] was 2. For the same compound, the viability at 1000 mol ratio/TPA in [2] was determined as 70%. Besides, the Activity in [3] was found to be 33%; in series [4], 80%; in series [5] it was 1.7; in series [6] it was 4. Also, the level, % of control amounted to 82.7% in series [7], 18.5% in series [8], 60.2% in [9] and 0% in series [10].
Regarding `CO[C@@H]1O[C@]23C=C[C@@H]4[C@@]1(CC[C@]1(C)[C@@H]([C@H](C)C/C=C/C(C)(C)OC)CC[C@@]41C)[C@@H]2CC[C@H](O)C3(C)C`, in series [1], the inhibitory ratio (IR) against NOR 1 action stood at 1.9. Further, the viability at 1000 mol ratio/TPA in series [2] stood at 70%. Further, the Activity in series [3] worked out at 33%; in series [4], 80%; in [5], 2.1; in series [6] it was 3.9; in [11] it was 80%; in [12], 4.5. In addition, the level, % of control in series [7] amounted to 83.9%; in series [8] it was 19%; in series [9], 42.4%; in series [10] it was 0%.

These data come from ChEMBL document CHEMBL1141264, “Cucurbitane-type triterpenoids from the fruits of Momordica charantia and their cancer chemopreventive effects” (J Nat Prod, 2007).
